Bioassay records deposited in PubChem by Broad Institute.
T cruzi HTS – inhibitors of intracellular Trypanosoma cruzi, primary screen, cell-based, plate reader, single point, set 2; AID 651903, 2012; intracellular Trypanosoma cruzi in host cells; hit rate 4.9% among 22,000; activity score (inhibition), % at 5.01 µM; in the data active = activity score above about 55%;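 note: parasites and compound incubated about four days before reading; 0% = median of neutral control wells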
A1 apoptosis 2 – A1 inhibitors via caspase activation, primary screen, cell-based, luminescence, HTS, two replicates | 24,000 tested, under 10 active | MEF A1-2A-BIM cells, caspase-Glo luminescence, 3 h; percent of clofoctol response, DMSO zero | AID 2465, 2010 | caspase activation, % (test concentration not listed); in the data active = caspase activation above about 5.9%
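Test system – A1-2A-BIM-expressing MEF cells · Input – 2500 cells/well · Medium – RPMI-1640 growth medium with 10% FBS · Compound dosing – 50 nL pinned compound · Timing – 3 h compound exposure at 37 °C · Technique – Caspase-Glo luminescence (DEVD substrate) · Evaluation – Caspase-3/7 activity from luminescence increase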
INS-1E ATP HTS – protection of INS-1E cells from cytokine death, primary screen, ATP luminescence, single point | INS-1E cytokine-induced death, 48 h; normalised: neutral wells 0, positive control 100 | protection from cytokine-induced ATP loss, % at 10 µM | hit rate 0.1% among 20,000;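 active = mean replicate protection from cytokine-induced ATP loss at least 50% and at least 75% of replicates each reaching 50%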
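Assay system: INS-1E rat cells / Quantity: 8000 cells per well / Medium: RPMI without phenol red, 5% FBS / Probe or stimulus: three-cytokine cocktail (IFN-γ, TNF-α, IL-1β) / Dosing: one compound concentration, pin transfer / Timing: 48 h co-treatment, 10 min post-lysis read / Technique: CellTiter-Glo luminescence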
The depositor's hits bear a star. Shown is part of a subset that was picked to be rich in hits.

Screening C[C@@H]1CCCCO[C@H](CN(C)CC2CC2)[C@H](C)CN([C@H](C)CO)C(=O)c2cc(NS(=O)(=O)c3ccccc3)ccc2O1 returned A1 apoptosis 2 -0.1.
C[C@@H]1CN([C@@H](C)CO)C(=O)c2cccc(NC(=O)Nc3ccc(C(F)(F)F)cc3)c2O[C@H]1CN(C)CC1CC1 was read as T cruzi HTS 9.6, A1 apoptosis 2 -0.2 and INS-1E ATP HTS -35.0.
For C[C@@H]1CN([C@H](C)CO)C(=O)c2cccc(NC(=O)c3ccc(-c4nccs4)cc3)c2O[C@H]1CN(C)Cc1ccc(-c2ccccc2)cc1 the results were T cruzi HTS 42.9 and INS-1E ATP HTS -3.0.
Screening C[C@H](CO)N1C[C@H](C)[C@@H](CN(C)Cc2ccncc2)Oc2c(NC(=O)c3ccncc3)cccc2C1=O returned T cruzi HTS -33.9, A1 apoptosis 2 -0.6 and INS-1E ATP HTS -0.8.
For C[C@@H]1CN([C@H](C)CO)C(=O)c2cccc(NC(=O)c3ccc(-c4nccs4)cc3)c2O[C@H]1CN(C)Cc1ccc(C(=O)O)cc1 the results were T cruzi HTS -10.2, A1 apoptosis 2 0.0 and INS-1E ATP HTS 11.7.
`O=C1O[C@@H](c2ccccc2)[C@@H](c2ccccc2)N2[C@@H](c3ccc(O)cc3)[C@]3(C(=O)Nc4ccc(C#CCCO)cc43)[C@@H](C(=O)O)[C@H]12` gave A1 apoptosis 2 -0.8.
For C[C@@H]1CCCCO[C@@H](CN(C)Cc2ccc3c(c2)OCO3)[C@@H](C)CN([C@H](C)CO)C(=O)c2cc(NC(=O)Nc3ccc4c(c3)OCO4)ccc2O1 the results were T cruzi HTS 70.6* and INS-1E ATP HTS -18.0.
For C[C@@H]1CCCCO[C@@H](CN(C)C(=O)NC2CCCCC2)[C@@H](C)CN([C@H](C)CO)C(=O)c2cc(NC(=O)Nc3ccc(C(F)(F)F)cc3)ccc2O1 the results were T cruzi HTS 71.7*, A1 apoptosis 2 1.2 and INS-1E ATP HTS -1.2.
For C[C@H]1CN([C@@H](C)CO)C(=O)c2cccc(NC(=O)Nc3ccc(C(F)(F)F)cc3)c2O[C@@H]1CN(C)Cc1ccc2c(c1)OCO2 the results were T cruzi HTS 52.5 and INS-1E ATP HTS -12.6.
For C[C@@H]1CN([C@H](C)CO)C(=O)c2cccc(NC(=O)Nc3ccc(F)cc3)c2O[C@@H]1CN(C)Cc1ccc(-c2ccccc2)cc1 the results were T cruzi HTS 68.4* and INS-1E ATP HTS -46.8.
For C[C@@H]1CN([C@@H](C)CO)C(=O)c2cc(NC(=O)Nc3ccc4c(c3)OCO4)ccc2O[C@@H](C)CCCCO[C@H]1CN(C)CC1CCCCC1 the results were A1 apoptosis 2 0.9.
For C[C@H](CO)N1C[C@H](C)[C@@H](CN(C)CC2CC2)OCCCC[C@H](C)Oc2ccc(NC(=O)Nc3cccc4ccccc34)cc2C1=O the results were A1 apoptosis 2 0.9.
For C[C@H]1CN([C@@H](C)CO)C(=O)Cc2cc(NC(=O)Nc3ccc(F)cc3)ccc2O[C@H]1CN(C)Cc1ccccc1 the results were T cruzi HTS 25.2, A1 apoptosis 2 1.3 and INS-1E ATP HTS -9.9.
Screening Cc1ccc(S(=O)(=O)N(C)C[C@@H]2Oc3ncc(C#Cc4ccccc4)cc3C(=O)N([C@H](C)CO)C[C@@H]2C)cc1 returned T cruzi HTS 57.0*, A1 apoptosis 2 -0.3 and INS-1E ATP HTS -14.6.
`C[C@H]1CN([C@@H](C)CO)C(=O)c2cccc(NC(=O)c3ccc(-c4nccs4)cc3)c2O[C@H]1CN(C)Cc1ccc(Oc2ccccc2)cc1` gave T cruzi HTS 40.6, A1 apoptosis 2 -1.9 and INS-1E ATP HTS -23.6.
For C[C@H]1CN([C@@H](C)CO)C(=O)c2cccc(NC(=O)c3ccncc3)c2O[C@H]1CN(C)Cc1ccc(Oc2ccccc2)cc1 the results were T cruzi HTS 82.3*, A1 apoptosis 2 -0.7 and INS-1E ATP HTS -15.9.
`CCCCN(CCCC)c1ccc(/C=N/NC(=O)c2ccccn2)cc1` gave T cruzi HTS 52.3 and INS-1E ATP HTS -1.1.
For O=C(N/N=C/c1ccccc1[N+](=O)[O-])c1ccccn1 the results were T cruzi HTS -23.8 and INS-1E ATP HTS 6.1.
Screening C[C@@H]1CN([C@H](C)CO)C(=O)c2cccc(NC(=O)c3ccncc3)c2O[C@@H]1CN(C)CC1CCCCC1 returned T cruzi HTS 11.6, A1 apoptosis 2 0.4 and INS-1E ATP HTS -10.5.
C[C@H]1CN([C@@H](C)CO)C(=O)Cc2cc(NS(=O)(=O)c3ccc(Cl)cc3)ccc2O[C@@H]1CN(C)Cc1ccc(C(=O)Nc2ccccc2N)cc1 was read as A1 apoptosis 2 0.6.
For C[C@@H]1CN([C@@H](C)CO)C(=O)c2cccc(NC(=O)C3CCCCC3)c2O[C@H]1CN(C)Cc1ccc(-c2ccccc2)cc1 the results were T cruzi HTS 71.4* and INS-1E ATP HTS -38.7.
`C[C@H](CO)N1C[C@H](C)[C@@H](CN(C)CC2CCCCC2)Oc2c(NC(=O)Nc3ccc(C(F)(F)F)cc3)cccc2C1=O` gave T cruzi HTS 69.3*, A1 apoptosis 2 0.2 and INS-1E ATP HTS -70.8.
For Cc1[nH]cnc1/C=N/NC(=O)CCCCC(=O)NO the results were T cruzi HTS -4.4, A1 apoptosis 2 1.2 and INS-1E ATP HTS 14.2.
Screening COC(=O)CCCCCCC(=O)N/N=C/CC1=C(C)CCCC1(C)C returned T cruzi HTS -2.9, A1 apoptosis 2 -1.0 and INS-1E ATP HTS 9.2.
`COc1ccc([Si](C)(C)[C@@H]2[C@@H](CCO)O[C@]3(C(=O)N4c5c(cc(OC)cc53)C(C)=CC4(C)C)[C@H]2C)cc1` gave A1 apoptosis 2 26.7*.
For C[C@@H]1CN([C@H](C)CO)C(=O)c2cccc(NS(=O)(=O)c3cccs3)c2O[C@@H]1CN(C)Cc1ccc(C(=O)O)cc1 the results were T cruzi HTS 67.7*, A1 apoptosis 2 0.3 and INS-1E ATP HTS 14.3.
C[C@H]1CN([C@@H](C)CO)C(=O)c2cccc(NC(=O)C3CC3)c2O[C@@H]1CN(C)Cc1ccc(Oc2ccccc2)cc1 was read as T cruzi HTS 67.8* and INS-1E ATP HTS -26.8.
`C[C@@H]1CCCCO[C@@H](CN(C)Cc2ccc(Cl)c(Cl)c2)[C@H](C)CN([C@@H](C)CO)C(=O)c2cc(NC(=O)Nc3ccccc3)ccc2O1` gave A1 apoptosis 2 -1.4.
For O=C(NO)c1ccc(C(=O)N/N=C/c2cc(Br)ccc2O)cc1 the results were T cruzi HTS -15.5, A1 apoptosis 2 0.6 and INS-1E ATP HTS -48.2.
`Cc1c(NC(=O)/C(C#N)=C/c2cccc([N+](=O)[O-])c2)c(=O)n(-c2ccccc2)n1C` gave A1 apoptosis 2 0.3.
Screening C[C@@H]1CCCCO[C@@H](CN(C)Cc2ccc(Cl)c(Cl)c2)[C@@H](C)CN([C@H](C)CO)C(=O)c2cc(NC(=O)Nc3ccccc3)ccc2O1 returned T cruzi HTS 77.9* and INS-1E ATP HTS -5.2.
C[C@H](CO)N1C[C@H](C)[C@@H](CN(C)Cc2ccc(Oc3ccccc3)cc2)Oc2c(NC(=O)c3ccc(-c4nccs4)cc3)cccc2C1=O was read as T cruzi HTS 66.9*, A1 apoptosis 2 0.0 and INS-1E ATP HTS -16.6.
Screening C[C@H]1CN([C@@H](C)CO)C(=O)c2cccc(NC(=O)Nc3ccc(C(F)(F)F)cc3)c2O[C@@H]1CN(C)Cc1ccc(C(F)(F)F)cc1 returned T cruzi HTS 35.2, A1 apoptosis 2 -2.0 and INS-1E ATP HTS -109.2.
`C[C@@H]1CN([C@H](C)CO)C(=O)Cc2cc(N(C)C)ccc2O[C@H]1CN(C)Cc1ccc(C(F)(F)F)cc1` gave T cruzi HTS 64.0*, A1 apoptosis 2 0.3 and INS-1E ATP HTS 19.6.
For O=C(N/N=C/c1ccc2ccccc2c1)c1ccccc1O the results were T cruzi HTS -24.6, A1 apoptosis 2 -2.5 and INS-1E ATP HTS -29.9.
For C[C@H](CO)N1C[C@H](C)[C@@H](CN(C)CC2CC2)Oc2ccc(NC(=O)Nc3ccc(C(F)(F)F)cc3)cc2CC1=O the results were A1 apoptosis 2 0.8.
